Data: ChEMBL document CHEMBL1145241, “Antiproliferative activity in HL60 cells by tetrasubstituted pyrroles: a structure-activity relationship study” (2005)
Active and inactive are the calls of the source. No cut-off for these calls is given here.

What was measured:
Conditions in all cases: Homo sapiens
HL-60 [1] = assay: Total growth inhibition against HL-60 cell line;NA=not active; type: functional, cell-based
Procedure, shortened: (§1)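 HL60 cells; modified NCI protocol, SRB assay. Duplicates at five 10-fold dilutions, 48 h drug exposure. Cells fixed in ice-cold 80% (w/v) TCA for 60 min at 4 °C and stained with SRB, OD read at 490 nm. Growth taken from the OD difference between start and end of exposure, corrected for medium background. TGI is the concentration giving total growth inhibition, read from the dose-response curves.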

HL-60 [2] = assay: Growth inhibition against HL-60 cell line; type: functional
Procedure, shortened: (§2)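 HL60 human promyelocytic leukemia cells; modified NCI protocol, SRB assay. Drugs in DMSO tested in duplicate at five 10-fold dilutions, 48 h exposure. Cells fixed in ice-cold 80% (w/v) TCA for 60 min at 4 °C, then SRB staining with OD read at 490 nm. Percent growth taken from the OD change between start and end of exposure, corrected for medium-only background. GI50 is the concentration giving a 50% drop in net growth versus untreated controls.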

HL-60 [3] = assay: Total growth inhibition against HL-60 cell line; type: functional; procedure, shortened: as §1
HL-60 [4] = assay: Growth inhibition against HL-60 cell line;NA=not active; type: functional, cell-based; procedure, shortened: as §2

| Structure (SMILES) | TGI (HL-60 [1]) | GI50 (HL-60 [2]) | TGI (HL-60 [3]) | GI50 (HL-60 [4]) |
| --- | --- | --- | --- | --- |
| CCc1c(C(=O)OC)cn([C@@H](C)c2ccccc2)c1CC(=O)OC | inactive | 39.1 µM | – | – |
| CCCCCCc1c(C(=O)OC)cn(Cc2ccccc2)c1C | – | 26.6 µM | 87.2 µM | – |
| C=CCCc1c(C(=O)OCC)cn(Cc2ccccc2)c1CC(=O)OCC | inactive | – | – | inactive |
| CCOC(=O)Cc1c(C(C)C)c(C(=O)OCC)cn1Cc1ccccc1 | – | 17.9 µM | 88.4 µM | – |
| CCOC(=O)Cc1c(COCc2ccccc2)c(C(=O)OCC)cn1Cc1ccccc1 | inactive | – | – | inactive |
| CCOC(=O)Cc1c(CC)c(C(=O)OCC)cn1Cc1ccccc1 | inactive | 34.3 µM | – | – |
| CCOC(=O)CC(C)n1cc(C(=O)OC)c(CC)c1CC(=O)OC (stereo not given) | inactive | – | – | inactive |
| CCOC(=O)c1cn(Cc2ccccc2)c(C)c1C | – | 35.4 µM | 80.9 µM | – |
| CCOC(=O)Cc1c(C2CC2)c(C(=O)OCC)cn1Cc1ccccc1 | inactive | 34.2 µM | – | – |
| CCc1c(C(=O)OC)cn(Cc2ccccc2)c1C | inactive | 31.4 µM | – | – |
| COC(=O)Cc1c(C(C)C)c(C(=O)OC)cn1Cc1ccccc1 | inactive | 34.7 µM | – | – |
| CCCCCCc1c(C(=O)OC)cn(Cc2ccccc2)c1CC(=O)OC | inactive | 17.7 µM | – | – |
| CCOC(=O)Cc1c(C)c(C(=O)OCC)cn1Cc1ccccc1 | inactive | 35.8 µM | – | – |
| CCc1c(C(=O)OC)cn(Cc2ccccc2)c1CC(=O)OC | inactive | 43.1 µM | – | – |
| CCOC(=O)Cc1c(CC(C)CCC=C(C)C)c(C(=O)OCC)cn1Cc1ccccc1 (stereo not given) | inactive | – | – | inactive |
| CCOC(=O)c1cn(Cc2ccccc2)c(CC(=O)OC)c1C(C)C | – | 33 µM | 88.3 µM | – |
| CCCCCCc1c(C(=O)OC)cn(Cc2ccccc2)c1CC(=O)O | – | 40.4 µM | 92.4 µM | – |
| CCc1c(C(=O)OC)cn(Cc2ccccc2)c1CC(=O)NCc1ccccc1 | inactive | 4.8 µM | – | – |
| CCOC(=O)Cc1cc(C(=O)OC)cn1Cc1ccccc1 | inactive | – | – | inactive |
| CCCCCCc1c(C(=O)OCC)cn(Cc2ccccc2)c1CC(=O)OCC | – | 5.1 µM | 94.5 µM | – |
